For experiment [1], the system named is Mus musculus. Nature of the experiment: Anxiolytic activity in mouse assessed as increase in time spent in the open arm at 1 mg/kg measured for 3 mins by elevated plus maze test relative to vehicle treated control. Format: functional, organism-based. In short, it runs like this: (§1)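 Elevated plus maze in mice, 3 min screen. Read-out is percent of time spent in the open arms versus vehicle-treated mice. Diazepam reference at 1 mg/kg. Pretreatment with bicuculline (0.1 mg/kg, i.p.) or ondansetron (1 mg/kg, i.p.) preceded the test agent. n = 6/group. One-way ANOVA followed by Bonferroni, P<0.05.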

Experiment [2] has as its system Mus musculus. The experiment in a line: Anxiolytic activity in mouse assessed as increase in time spent in the light area at 1 mg/kg, ip measured for 3 mins by dark-light transition test. Format: functional, organism-based. In short, it runs like this:
(§2)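 Dark-light transition box in mice, 3 min session. Cumulative time spent in the light area was recorded. Diazepam reference at 1 mg/kg i.p. Antagonist arms were pretreated with bicuculline (0.1 mg/kg, i.p.) or ondansetron (1 mg/kg, i.p.) before the test agent. n = 6. One-way ANOVA with Bonferroni comparisons, P<0.05.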

The species entered for experiment [3] is Mus musculus. Nature of the experiment: Anticonvulsant activity in mouse assessed as time to death post pentylenetetrazole challenge measured for 20 mins. The class given is functional. In short, it runs like this:
(§3)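 Mice given an acute pentylenetetrazole challenge (70 mg/kg, i.p.). Time to death recorded over a 20 min observation. Some groups were pretreated with bicuculline (0.1 mg/kg, i.p.) or ondansetron (1 mg/kg, i.p.) before the test agent. n = 6 per group. One-way ANOVA with Bonferroni post-test, P<0.05.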

The species entered for experiment [4] is Mus musculus. The experiment in a line: Anxiolytic activity in mouse assessed as increase in time spent in the light area measured for 3 mins by dark-light transition test. Format: functional, organism-based. In short, it runs like this:
as §2

The test system of experiment [5] is Mus musculus. The experiment in a line: Anxiolytic activity in mouse assessed as increase in time spent in the light area pretreated with 1 mg/kg, ip 5-HT3 receptor blocker ondansetron followed by compound administration measured for 3 mins by dark-light transition test. Format: functional, organism-based. In short, it runs like this: as §2
Experiment [6] deals with Mus musculus. Nature of the experiment: Anticonvulsant activity in mouse model of PTZ-induced seizures assessed as prolongation of death time post pentylenetetrazole challenge pretreated with 0.1 mg/kg, ip GABA-A blocker bicuculline followed by compound administration measured for 20 mins. The class given is functional, organism-based. In short, it runs like this: as §3

For experiment [7], the system named is Mus musculus. Nature of the experiment: Anxiolytic activity in mouse assessed as increase in time spent in the open arm pretreated with 1 mg/kg, ip 5-HT3 receptor blocker ondansetron followed by compound administration measured for 3 mins by elevated plus maze test. Format: functional, organism-based. In short, it runs like this:
as §1

Experiment [8] deals with Mus musculus. Nature of the experiment: Anxiolytic activity in mouse assessed as increase in time spent in the light area pretreated with 0.1 mg/kg, ip GABA-A blocker bicuculline followed by compound administration measured for 3 mins by dark-light transition test. Format: functional, organism-based. In short, it runs like this: as §2
For experiment [9], the system named is Mus musculus. The experiment in a line: Anticonvulsant activity in mouse model of PTZ-induced seizures assessed as prolongation of death time post pentylenetetrazole challenge pretreated with 1 mg/kg, ip 5-HT3 receptor blocker ondansetron followed by compound administration measured for 20 mins. Format: functional, organism-based. In short, it runs like this: as §3

Experiment [10] deals with Mus musculus. Nature of the experiment: Anxiolytic activity in mouse assessed as increase in time spent in the open arm pretreated with 0.1 mg/kg, ip GABA-A blocker bicuculline followed by compound administration measured for 3 mins by elevated plus maze test. The class given is functional, organism-based. In short, it runs like this: as §1
The species named for experiment [11] is Mus musculus. Nature of the experiment: Anxiolytic activity in mouse assessed as increase in time spent in the open arm measured for 3 mins by elevated plus maze test relative to vehicle treated control. The class given is functional, organism-based. In short, it runs like this:
as §1

Each structure is given as a SMILES string. Activity calls are given as the source filed them. No cut-off for these calls is given here.

As to `CN1C(=O)CN=C(c2ccccc2)c2cc(Cl)ccc21` [DIAZEPAM], the outcome with Mus musculus [1] and in the experiment on Mus musculus [2] was Active. Further, the Time in the experiment listed under Mus musculus [3] stood at 536 s.

For `CCCCCCCCCCCCCC/C=C/C=C/[C@@H](O)[C@H](CO)NC(=O)CCCCCCCCCCCC`, the outcome in the experiment filed under Mus musculus [4], in the experiment with Mus musculus [5], in the experiment on Mus musculus [7], in the experiment on Mus musculus [9] and in the experiment filed under Mus musculus [11] was Active. Also, the Time in the experiment filed under Mus musculus [3] came to 911 s. Moreover, the outcome in the experiment on Mus musculus [6], in the experiment with Mus musculus [8] and in the experiment on Mus musculus [10] was inactive.

(Values after ChEMBL document CHEMBL3734687, “Mechanism of action of antiepileptic ceramide from Red Sea soft coral Sarcophyton auritum” (2015).)
